Data set [1] relates to CD1 mice. Briefly: Capsaicin-induced spontaneous pain. Conditions: capsaicin 1 μg; for Capsaicin-induced pain: 10 μg intraplantar; for Capsaicin-induced nocifensive behaviors: 10 ng intraplantar. Type of data set: in vivo, mouse.
Data set [2] deals with TRPA1 (Mus musculus, UniProt Q8BLA8). Kind of data set: Whole-cell patch clamp of AITC-induced TRPA1 currents in dissociated DRG neurons. It is filed as cell-based. The conditions noted are these: for Effect on TRPA1 currents: AITC (300 μM)-induced current; for IC50: read-out: TRPA1 IC50, TRPA1 current induced by AITC (300 μM), DRG neurons. Background: In patch-clamp work, channel activity is measured electrically.
TRPA1 (Mus musculus, UniProt Q8BLA8), sequence (Q8BLA8 whole entry): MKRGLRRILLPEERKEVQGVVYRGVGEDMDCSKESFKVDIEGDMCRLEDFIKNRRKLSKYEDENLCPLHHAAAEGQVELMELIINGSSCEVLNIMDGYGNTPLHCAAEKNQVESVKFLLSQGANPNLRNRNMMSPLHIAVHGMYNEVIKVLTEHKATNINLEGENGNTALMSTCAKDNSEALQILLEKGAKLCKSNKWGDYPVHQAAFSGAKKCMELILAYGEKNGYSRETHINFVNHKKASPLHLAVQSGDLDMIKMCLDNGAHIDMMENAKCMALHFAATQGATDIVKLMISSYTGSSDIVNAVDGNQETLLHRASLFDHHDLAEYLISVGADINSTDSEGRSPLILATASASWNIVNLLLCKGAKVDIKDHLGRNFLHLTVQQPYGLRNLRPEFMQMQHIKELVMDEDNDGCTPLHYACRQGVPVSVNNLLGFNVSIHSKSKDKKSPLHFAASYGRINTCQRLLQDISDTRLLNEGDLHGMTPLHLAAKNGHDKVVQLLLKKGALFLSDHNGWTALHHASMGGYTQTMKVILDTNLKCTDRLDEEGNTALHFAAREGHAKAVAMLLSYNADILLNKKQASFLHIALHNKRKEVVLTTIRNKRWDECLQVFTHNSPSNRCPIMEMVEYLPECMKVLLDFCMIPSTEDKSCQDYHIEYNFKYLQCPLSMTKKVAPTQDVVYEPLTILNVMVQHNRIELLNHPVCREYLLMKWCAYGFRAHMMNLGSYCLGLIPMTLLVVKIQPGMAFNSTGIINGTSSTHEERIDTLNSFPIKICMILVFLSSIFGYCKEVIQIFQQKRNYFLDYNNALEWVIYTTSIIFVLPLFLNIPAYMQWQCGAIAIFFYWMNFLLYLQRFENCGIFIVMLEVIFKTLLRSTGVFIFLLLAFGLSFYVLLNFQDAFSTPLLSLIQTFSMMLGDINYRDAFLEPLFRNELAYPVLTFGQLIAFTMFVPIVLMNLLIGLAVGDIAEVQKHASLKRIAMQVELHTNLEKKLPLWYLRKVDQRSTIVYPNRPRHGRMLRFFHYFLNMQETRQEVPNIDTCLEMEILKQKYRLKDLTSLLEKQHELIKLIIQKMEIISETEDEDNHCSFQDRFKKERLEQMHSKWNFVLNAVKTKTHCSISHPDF

The subject of data set [3] is CD1 mice. Kind of data set: AITC-induced spontaneous pain. It is filed as in vivo, mouse. Conditions: AITC 1 μg; for AITC-induced pain: 10 μg intraplantar; for AITC-induced nocifensive behaviors: 10 ng intraplantar.
Data set [4] concerns the target TRPV1 (Mus musculus, UniProt Q704Y3). Type of data set: cell-based. Conditions: for IC50: read-out: TRPV1 IC50.
The subject of data set [5] is TRPA1. Briefly: AITC-induced sEPSC frequency increase in lamina II neurons of spinal cord slices. The conditions noted are these: AITC 300 μM. Type of data set: cell-based, mouse. An outline of the steps: (§1)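 Transverse L4–L5 spinal cord slices (400–600 μm) from CD1 mice aged 4–6 weeks, perfused with Krebs solution gassed with 95% O2/5% CO2 at 37°C. Whole-cell sEPSCs recorded from lamina IIo neurons held at −70 mV with K-gluconate internal solution at pH 7.4. Signals filtered at 2 kHz and digitized at 5 kHz. Frequency ratio taken against pretreatment baseline, with AITC at […]; n = 5–9 neurons.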

Data set [6] deals with TRPV1. It is filed as cell-based, mouse. The conditions noted are these: capsaicin 1 μM.
Data set [7] deals with C-fiber-evoked field potentials in the dorsal horn. Kind of data set: Spinal cord LTP of C-fiber-evoked field potentials in anesthetized mice. Type of data set: in vivo, mouse. Conditions: 10 ng intrathecal, 2 h after LTP induction. An outline of the steps:
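Mice under urethane (1.5 g/kg i.p.), laminectomy at T13–L1. Bipolar sciatic nerve stimulation; C-fiber field potentials recorded in ipsilateral L4–L5 dorsal horn at 100–300 μm depth. Test pulses (2× threshold, 0.5 ms) every 5 min for >40 min, then tetanus (5× threshold, 100 Hz, 1 s, four trains, 10 s apart). Test compound 10 ng i.t. via PE5 catheter 2 h post-induction; n = 5; two-way ANOVA.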

Data set [8] relates to CD1 mice. Briefly: CFA-induced persistent inflammatory pain. Conditions: 10 ng intrathecal, 3 days after CFA. It is filed as in vivo, mouse.
The subject of data set [9] is lamina II neurons of spinal cord slices. Kind of data set: sEPSCs in spinal cord slices from CFA-inflamed mice. Conditions: 1 ng/ml; slices from CFA-inflamed mice (one day). Type of data set: cell-based, mouse. An outline of the steps: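 CD1 mice received CFA intraplantar (20 μl, 1 mg/ml) and were sliced 1 d later. Slices were compared with ones from noninflamed mice. L4–L5 transverse slices (400–600 μm) were perfused with Krebs solution at 37°C. Whole-cell recording from lamina IIo neurons held at −70 mV. sEPSC frequency and amplitude measured with test compound at 1 ng/ml; n = 5 neurons.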

The test system is the same in data set [10]. Kind of data set: Patch clamp of basal sEPSCs in lamina II neurons of spinal cord slices. It is filed as cell-based, mouse. The conditions noted are these: RvD2 alone, 1 ng/ml. An outline of the steps: as §1
Data set [11] has as its system CD1 mice. Kind of data set: Carrageenan-induced inflammatory pain. It is filed as in vivo, mouse. Conditions: 10 ng intraplantar.
Data set [12] concerns CD1 mice. Kind of data set: Formalin test. Type of data set: in vivo, mouse. The conditions noted are these: 0.01 ng intrathecal.
The subject of data set [13] is CD1 mice. Briefly: Rota-Rod test of motor function. It is filed as in vivo, mouse. Conditions: 10 ng i.t., naive animals.
Where [14] appears, read: TRPV1 current induced by capsaicin (100 nM), DRG neurons.
Where [15] appears, read: GDPβS 2.5 mM, 8 min, RvD2 1 ng/ml.
Setting [16] is: PTX 0.5 μg/ml, 18 h, RvD2 1 ng/ml.

“And” between values parts separate entries of the source, which are not always exact repeats. Identical values can stand only once.

TRPV1 (Mus musculus, UniProt Q704Y3), sequence (Q704Y3 whole entry, the tested form may be a part): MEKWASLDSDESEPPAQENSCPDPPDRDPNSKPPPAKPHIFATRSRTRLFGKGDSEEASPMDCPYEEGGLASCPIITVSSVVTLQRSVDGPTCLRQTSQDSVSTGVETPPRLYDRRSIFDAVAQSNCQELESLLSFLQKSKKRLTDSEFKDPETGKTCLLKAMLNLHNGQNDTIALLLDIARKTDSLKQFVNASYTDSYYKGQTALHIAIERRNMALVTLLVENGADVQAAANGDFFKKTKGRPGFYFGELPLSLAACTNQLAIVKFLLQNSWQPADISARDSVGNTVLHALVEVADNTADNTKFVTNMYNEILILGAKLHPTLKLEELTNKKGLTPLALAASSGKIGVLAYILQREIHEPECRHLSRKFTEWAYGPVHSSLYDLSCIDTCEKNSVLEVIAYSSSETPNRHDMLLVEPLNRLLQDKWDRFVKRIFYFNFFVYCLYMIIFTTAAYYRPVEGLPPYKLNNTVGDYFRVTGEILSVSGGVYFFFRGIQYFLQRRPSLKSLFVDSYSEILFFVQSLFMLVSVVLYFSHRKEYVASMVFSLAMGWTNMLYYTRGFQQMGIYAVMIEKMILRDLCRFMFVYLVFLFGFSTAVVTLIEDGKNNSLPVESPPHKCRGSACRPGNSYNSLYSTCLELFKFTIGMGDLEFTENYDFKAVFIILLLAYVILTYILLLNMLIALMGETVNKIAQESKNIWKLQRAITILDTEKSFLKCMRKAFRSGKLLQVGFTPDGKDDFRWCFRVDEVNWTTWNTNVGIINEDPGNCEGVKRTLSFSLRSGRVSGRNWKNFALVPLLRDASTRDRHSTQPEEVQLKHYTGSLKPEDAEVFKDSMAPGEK

For the compound `CC/C=C\C/C=C\C/C=C\C/C=C\C/C=C\C/C=C\CCC(=O)O` [DHA, docosahexaenoic acid, reference compound], the Capsaicin-induced pain entry in the data set with CD1 mice [1] is listed as “inhibited”. Further, the “Effect on TRPA1 currents” value at TRPA1 [2] is “without affecting”. The AITC-induced pain entry with CD1 mice [3] was “but not AITC-induced pain”.
In the same order, the values of `CC/C=C\C/C=C\C/C=C\C/C=C\C/C=C\CCCC(=O)O` [EPA, eicosapentaenoic acid, reference compound] are “inhibited”, “without affecting” and “but not AITC-induced pain”.
Usually IC50 stands for the concentration that gives 50% inhibition. Turning to `CC/C=C\C[C@H](O)/C=C/C=C\C=C\C=C\[C@@H](O)[C@@H](O)C/C=C\CCC(=O)O` [RvD1, Resolvin D1], on TRPV1 [4] (even at high concentrations), the “Effect on TRPV1 currents” value is on record as “no effect”. Further, the 50% inhibitory concentration (IC50) was above 26.6 nM at TRPV1 [4] (setting [14]); 9 nM and 8.5 nM on TRPA1 [2]. Besides, the “AITC-induced sEPSC frequency increase” value in the data set on TRPA1 [5] (10 ng/ml) was “selectively inhibited”. Further, the AITC-induced nocifensive behaviors entry with CD1 mice [3] was “selectively inhibited”.
Consider `CC/C=C\C[C@H](O)[C@H](O)/C=C/C=C/C=C\C=C\[C@@H](O)C/C=C\CCC(=O)O` [RvD2, Resolvin D2], for which, in the data set on TRPV1 [6] (0.1 and 1 ng/ml), the “Capsaicin-induced increase in sEPSC frequency” value is on record as “does-dependently blocked”. Also, the “LTP of C-fiber-evoked field potentials” value in data set [7] is “completely reversed”. The “Inhibition of TRPV1 current under intracellular GDPβS” value at TRPV1 [4] (setting [15]) is on record as “completely blocked”. Further, the “Effect on TRPV1 current after pertussis toxin pretreatment” value at TRPV1 [4] (setting [16]) is “could not alter”. At TRPV1 [4] (setting [14]), the “TRPV1 IC50 expressed” value was determined as 0.04 ng/mL and the IC50 turned out to be 0.1 ± 0.01 nM. Moreover, in the data set on CD1 mice [1], the Capsaicin-induced nocifensive behaviors result is reported as “significantly reduced”. In the data set with CD1 mice [8], the CFA-induced heat hyperalgesia entry is listed as “effectively reduced”; the “Duration of reduction of CFA-induced heat hyperalgesia and mechanical allodynia” value is above 3 h. Further, the CFA-induced mechanical allodynia result in the data set on CD1 mice [8] (data not shown) is “effectively reduced”. Further, in data set [9], the “CFA-induced increase in sEPSC amplitude” value was “abolished” and the “CFA-induced increase in sEPSC frequency” value was “abolished”. For the same compound, in data set [10], the “Basal sEPSC amplitude” value is “altered neither” and the “Basal sEPSC frequency” value is recorded as “altered neither”. Also, in the data set on CD1 mice [11], the CRG-induced heat hyperalgesia entry was “largely prevented” and the CRG-induced mechanical allodynia entry is given as “largely prevented”. In the data set on CD1 mice [11] (data not shown), the CRG-induced paw edema entry was “reduced”. In the data set on CD1 mice [12], the “Antinociceptive action in formalin test” value is recorded as “significant antinociceptive action”. Also, the “AITC-induced increase in sEPSC frequency” value in the data set on TRPA1 [5] (0.1 and 1 ng/ml) is reported as “does-dependently blocked”. Moreover, the “Inhibition of TRPA1 current under intracellular GDPβS” value on TRPA1 [2] (setting [15]) is listed as “completely blocked”. The “Effect on TRPA1 current after pertussis toxin pretreatment” value at TRPA1 [2] (setting [16]) is recorded as “could not alter”. For the same compound, the IC50 at TRPA1 [2] was 2 nM and 2.1 nM. Besides, the “Motor function in the Rota-rod test” value in the data set on CD1 mice [13] is listed as “Neither did this treatment affect”. Further, the AITC-induced nocifensive behaviors entry in the data set on CD1 mice [3] is “significantly reduced”.
`CC[C@@H](O)/C=C/C=C\C[C@@H](O)/C=C/C=C/C=C\[C@@H](O)CCCC(=O)O` [RvE1, Resolvin E1]: in the data set on TRPV1 [6] (1 ng/ml), the “Capsaicin-induced sEPSC frequency increase” value is “selectively inhibited”. Besides, the Capsaicin-induced nocifensive behaviors entry with CD1 mice [1] is recorded as “selectively inhibited”. For the same compound, the “Effect on TRPA1 currents” value at TRPA1 [2] is “did not inhibit”.

The values above are taken from paper PMC3242808 (The Journal of neuroscience : the official journal of the …, 2011).
